Laboratory results reported in ChEMBL document CHEMBL1629611, “Activity of levofloxacin alone and in combination with a DnaK inhibitor against gram-negative rods, including levofloxacin-resistant strains” (2009).
Bridges are numbered along the chain shown (N, C = ends). Roman numbers before positions name the chains, in order. [ ]: non-standard residue; d: D form. NMeR = CN[C@@H](CCCNC(=N)N)C(=O)O; Api = NC1(C(=O)O)CCNCC1; Dab = NCC[C@H](N)C(=O)O

Columns and labels:
Format in all cases: functional
Enterobacter cloacae [1] = experiment: Antimicrobial activity against Enterobacter cloacae E397 by broth macrodilution method
Procedure, shortened: (§1)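 MIC by CLSI-approved broth macrodilution in one-quarter-strength cation-adjusted Mueller Hinton broth, each drug tested alone. Clinical gram-negative isolates were stored frozen at −70°C in double-strength skim milk before testing.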

Klebsiella pneumoniae [2] = experiment: Antimicrobial activity against Klebsiella pneumoniae E426 by broth macrodilution method
Procedure, shortened: (§2)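 CLSI-approved broth macrodilution in one-quarter-strength cation-adjusted Mueller Hinton broth. Each drug was tested alone against each clinical gram-negative isolate to give the MIC. Strains were stored frozen at −70°C in double-strength skim milk before testing.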

Klebsiella pneumoniae [3] = experiment: Antimicrobial activity against Klebsiella pneumoniae E368 by broth macrodilution method; procedure, shortened: as §2
Citrobacter freundii [4] = experiment: Antimicrobial activity against Citrobacter freundii E400 by broth macrodilution method; procedure, shortened: as §2
Enterobacter cloacae [5] = experiment: Antimicrobial activity against Enterobacter cloacae E373 by broth macrodilution method; procedure, shortened: as §1
Escherichia coli [6] = experiment: Antimicrobial activity against Escherichia coli E434 by broth macrodilution method; procedure, shortened: as §2
Klebsiella pneumoniae [7] = experiment: Antimicrobial activity against Klebsiella pneumoniae E411 by broth macrodilution method; procedure, shortened: as §2
Klebsiella pneumoniae [8] = experiment: Antimicrobial activity against Klebsiella pneumoniae E367 by broth macrodilution method; procedure, shortened: as §2
Escherichia coli [9] = experiment: Antimicrobial activity against Escherichia coli E394 by broth macrodilution method; procedure, shortened: as §2
Klebsiella pneumoniae [10] = experiment: Antimicrobial activity against Klebsiella pneumoniae E372 by broth macrodilution method; procedure, shortened: as §2
Klebsiella pneumoniae [11] = experiment: Antimicrobial activity against Klebsiella pneumoniae E353 by broth macrodilution method; procedure, shortened: as §2
Escherichia coli [12] = experiment: Antimicrobial activity against Escherichia coli E435 by broth macrodilution method; procedure, shortened: as §2
Klebsiella pneumoniae [13] = experiment: Antimicrobial activity against Klebsiella pneumoniae E364 by broth macrodilution method; procedure, shortened: as §2
Klebsiella pneumoniae [14] = experiment: Antimicrobial activity against Klebsiella pneumoniae E427 by broth macrodilution method; procedure, shortened: as §2
Klebsiella pneumoniae [15] = experiment: Antimicrobial activity against Klebsiella pneumoniae E363 by broth macrodilution method; procedure, shortened: as §1
Escherichia coli [16] = experiment: Antimicrobial activity against Escherichia coli E413 by broth macrodilution method; procedure, shortened: as §2
Klebsiella pneumoniae [17] = experiment: Antimicrobial activity against Klebsiella pneumoniae E369 by broth macrodilution method; procedure, shortened: as §2
Klebsiella pneumoniae [18] = experiment: Antimicrobial activity against Klebsiella pneumoniae E370 by broth macrodilution method; procedure, shortened: as §2
Klebsiella pneumoniae [19] = experiment: Antimicrobial activity against Klebsiella pneumoniae E433 by broth macrodilution method; procedure, shortened: as §1
Klebsiella pneumoniae [20] = experiment: Antimicrobial activity against Klebsiella pneumoniae E371 by broth macrodilution method; procedure, shortened: as §2
Escherichia coli [21] = experiment: Antimicrobial activity against Escherichia coli E410 by broth macrodilution method; procedure, shortened: as §1
Klebsiella pneumoniae [22] = experiment: Antimicrobial activity against Klebsiella pneumoniae E354 by broth macrodilution method; procedure, shortened: as §1
Escherichia coli [23] = experiment: Antimicrobial activity against Escherichia coli E436 by broth macrodilution method; procedure, shortened: as §2
Escherichia coli [24] = experiment: Antimicrobial activity against Escherichia coli E412 by broth macrodilution method; procedure, shortened: as §2
Escherichia coli [25] = experiment: Antimicrobial activity against Escherichia coli E425 by broth macrodilution method; procedure, shortened: as §2
Klebsiella pneumoniae [26] = experiment: Antimicrobial activity against Klebsiella pneumoniae E431 by broth macrodilution method; procedure, shortened: as §2
Escherichia coli [27] = experiment: Antimicrobial activity against Escherichia coli E393 by broth macrodilution method; procedure, shortened: as §1
Escherichia coli [28] = experiment: Antimicrobial activity against Escherichia coli E408 by broth macrodilution method; procedure, shortened: as §2
Citrobacter freundii [29] = experiment: Antimicrobial activity against Citrobacter freundii E384 by broth macrodilution method; procedure, shortened: as §1
Escherichia coli [30] = experiment: Antimicrobial activity against Escherichia coli E351 by broth macrodilution method; procedure, shortened: as §1
Escherichia coli [31] = experiment: Antimicrobial activity against Escherichia coli E430 by broth macrodilution method; procedure, shortened: as §2
Escherichia coli [32] = experiment: Antimicrobial activity against Escherichia coli E409 by broth macrodilution method; procedure, shortened: as §2
Pseudomonas aeruginosa [33] = experiment: Antimicrobial activity against Pseudomonas aeruginosa P335 by broth macrodilution method; procedure, shortened: as §1
Escherichia coli [34] = experiment: Antimicrobial activity against Escherichia coli E395 by broth macrodilution method; procedure, shortened: as §1
Escherichia coli [35] = experiment: Antimicrobial activity against Escherichia coli E396 by broth macrodilution method; procedure, shortened: as §1
Klebsiella pneumoniae [36] = experiment: Antimicrobial activity against Klebsiella pneumoniae E422 by broth macrodilution method; procedure, shortened: as §1
Escherichia coli [37] = experiment: Antimicrobial activity against Escherichia coli E424 by broth macrodilution method; procedure, shortened: as §2
Klebsiella pneumoniae [38] = experiment: Antimicrobial activity against Klebsiella pneumoniae E356 by broth macrodilution method; procedure, shortened: as §1
Escherichia coli [39] = experiment: Antimicrobial activity against Escherichia coli E437 by broth macrodilution method; procedure, shortened: as §1
Klebsiella pneumoniae [40] = experiment: Antimicrobial activity against Klebsiella pneumoniae E366 by broth macrodilution method; procedure, shortened: as §1
Escherichia coli [41] = experiment: Antimicrobial activity against Escherichia coli E439 by broth macrodilution method; procedure, shortened: as §1
Pseudomonas aeruginosa [42] = experiment: Antimicrobial activity against Pseudomonas aeruginosa P330 by broth macrodilution method; procedure, shortened: as §1
Escherichia coli [43] = experiment: Antimicrobial activity against Escherichia coli E346 by broth macrodilution method; procedure, shortened: as §1
Escherichia coli [44] = experiment: Antimicrobial activity against Escherichia coli E342 by broth macrodilution method; procedure, shortened: as §1
Escherichia coli [45] = experiment: Antimicrobial activity against Escherichia coli E438 by broth macrodilution method; procedure, shortened: as §1
Klebsiella pneumoniae [46] = experiment: Antimicrobial activity against Klebsiella pneumoniae E418 by broth macrodilution method; procedure, shortened: as §1
Klebsiella pneumoniae [47] = experiment: Antimicrobial activity against Klebsiella pneumoniae E362 by broth macrodilution method; procedure, shortened: as §1
Klebsiella pneumoniae [48] = experiment: Antimicrobial activity against Klebsiella pneumoniae E432 by broth macrodilution method; procedure, shortened: as §1
Klebsiella pneumoniae [49] = experiment: Antimicrobial activity against Klebsiella pneumoniae E428 by broth macrodilution method; procedure, shortened: as §1
Escherichia coli [50] = experiment: Antimicrobial activity against Escherichia coli E341 by broth macrodilution method; procedure, shortened: as §1

Work on C[C@H]1COc2c(N3CCN(C)CC3)c(F)cc3c(=O)c(C(=O)O)cn1c23.C[C@H]1COc2c(N3CCN(C)CC3)c(F)cc3c(=O)c(C(=O)O)cn1c23.O [LEVOFLOXACIN] yielded an MIC (Enterobacter cloacae [1]) of 16 µg/mL, an MIC (Klebsiella pneumoniae [2]) of 4 µg/mL and an MIC (Klebsiella pneumoniae [3]) of 8 µg/mL. For the same compound, the MIC (Citrobacter freundii [4]) was 32 µg/mL, the MIC (Enterobacter cloacae [5]) was 0.06 µg/mL and the MIC (Escherichia coli [6]) was 0.125 µg/mL. The MIC (Klebsiella pneumoniae [7]) was 2 µg/mL, the MIC (Klebsiella pneumoniae [8]) was 0.25 µg/mL and the MIC (Escherichia coli [9]) was 32 µg/mL. It also gave an MIC (Klebsiella pneumoniae [10]) of 0.25 µg/mL, an MIC (Klebsiella pneumoniae [11]) of 0.25 µg/mL and an MIC (Escherichia coli [12]) of 0.125 µg/mL. For the same compound, the MIC (Klebsiella pneumoniae [13]) was 2 µg/mL, the MIC (Klebsiella pneumoniae [14]) was 2 µg/mL and the MIC (Klebsiella pneumoniae [15]) was 0.06 µg/mL. It also gave an MIC (Escherichia coli [16]) of 8 µg/mL, an MIC (Klebsiella pneumoniae [17]) of 64 µg/mL and an MIC (Klebsiella pneumoniae [18]) of 32 µg/mL. For the same compound, the MIC (Klebsiella pneumoniae [19]) was 16 µg/mL, the MIC (Klebsiella pneumoniae [20]) was 32 µg/mL and the MIC (Escherichia coli [21]) was 4 µg/mL. It also gave an MIC (Klebsiella pneumoniae [22]) of 16 µg/mL, an MIC (Escherichia coli [23]) of 0.125 µg/mL and an MIC (Escherichia coli [24]) of 8 µg/mL. It also gave an MIC (Escherichia coli [25]) of 2 µg/mL, an MIC (Klebsiella pneumoniae [26]) of 4 µg/mL and an MIC (Escherichia coli [27]) of 16 µg/mL. It also gave an MIC (Escherichia coli [28]) of 32 µg/mL, an MIC (Citrobacter freundii [29]) of 0.125 µg/mL and an MIC (Escherichia coli [30]) of 16 µg/mL. For the same compound, the MIC (Escherichia coli [31]) was 0.125 µg/mL, the MIC (Escherichia coli [32]) was 8 µg/mL and the MIC (Pseudomonas aeruginosa [33]) was 16 µg/mL. It also gave an MIC (Escherichia coli [34]) of 16 µg/mL, an MIC (Escherichia coli [35]) of 16 µg/mL and an MIC (Klebsiella pneumoniae [36]) of 16 µg/mL. It also gave an MIC (Escherichia coli [37]) of 0.25 µg/mL.

With “I: H-[Api]DKGSYLPRPTPPRPIYN[NMeR]N[Dab]-NH2 / II: H-[Api]DKGSYLPRPTPPRPIYN[NMeR]N (amide I:21-II:C)” the MIC (Enterobacter cloacae [1]) was 8 µg/mL, the MIC (Klebsiella pneumoniae [2]) was 4 µg/mL and the MIC (Klebsiella pneumoniae [3]) was 8 µg/mL. The MIC (Klebsiella pneumoniae [38]) was 8 µg/mL, the MIC (Escherichia coli [39]) was 4 µg/mL and the MIC (Citrobacter freundii [4]) was 8 µg/mL. For the same compound, the MIC (Enterobacter cloacae [5]) was 4 µg/mL, the MIC (Klebsiella pneumoniae [40]) was 16 µg/mL and the MIC (Escherichia coli [41]) was 8 µg/mL. For the same compound, the MIC (Escherichia coli [6]) was 8 µg/mL, the MIC (Klebsiella pneumoniae [7]) was 8 µg/mL and the MIC (Klebsiella pneumoniae [8]) was 16 µg/mL. The MIC (Pseudomonas aeruginosa [42]) was 256 µg/mL, the MIC (Escherichia coli [9]) was 32 µg/mL and the MIC (Klebsiella pneumoniae [10]) was 4 µg/mL. The MIC (Klebsiella pneumoniae [11]) was 4 µg/mL, the MIC (Escherichia coli [43]) was 64 µg/mL and the MIC (Escherichia coli [12]) was 8 µg/mL. For the same compound, the MIC (Klebsiella pneumoniae [13]) was 8 µg/mL, the MIC (Klebsiella pneumoniae [14]) was 8 µg/mL and the MIC (Escherichia coli [44]) was 256 µg/mL. It also gave an MIC (Escherichia coli [45]) of 8 µg/mL, an MIC (Klebsiella pneumoniae [15]) of 4 µg/mL and an MIC (Escherichia coli [16]) of 32 µg/mL. It also gave an MIC (Klebsiella pneumoniae [17]) of 8 µg/mL, an MIC (Klebsiella pneumoniae [18]) of 4 µg/mL and an MIC (Klebsiella pneumoniae [19]) of 8 µg/mL. For the same compound, the MIC (Klebsiella pneumoniae [20]) was 32 µg/mL, the MIC (Klebsiella pneumoniae [46]) was 8 µg/mL and the MIC (Klebsiella pneumoniae [47]) was 4 µg/mL. For the same compound, the MIC (Escherichia coli [21]) was 4 µg/mL, the MIC (Klebsiella pneumoniae [22]) was 8 µg/mL and the MIC (Escherichia coli [23]) was 8 µg/mL. The MIC (Escherichia coli [24]) was 8 µg/mL, the MIC (Escherichia coli [25]) was 32 µg/mL and the MIC (Klebsiella pneumoniae [26]) was 4 µg/mL. It also gave an MIC (Escherichia coli [27]) of 16 µg/mL, an MIC (Escherichia coli [28]) of 16 µg/mL and an MIC (Citrobacter freundii [29]) of 512 µg/mL. It also gave an MIC (Escherichia coli [30]) of 32 µg/mL, an MIC (Klebsiella pneumoniae [48]) of 128 µg/mL and an MIC (Escherichia coli [31]) of 16 µg/mL. The MIC (Klebsiella pneumoniae [49]) was 8 µg/mL, the MIC (Escherichia coli [32]) was 16 µg/mL and the MIC (Pseudomonas aeruginosa [33]) was 128 µg/mL. It also gave an MIC (Escherichia coli [34]) of 32 µg/mL, an MIC (Escherichia coli [35]) of 16 µg/mL and an MIC (Klebsiella pneumoniae [36]) of 32 µg/mL. For the same compound, the MIC (Escherichia coli [50]) was 16 µg/mL and the MIC (Escherichia coli [37]) was 64 µg/mL.
